Experiment [1] concerns the target T1, Glycogen [starch] synthase, muscle (Homo sapiens) (UniProt P13807).
T1 sequence (whole entry): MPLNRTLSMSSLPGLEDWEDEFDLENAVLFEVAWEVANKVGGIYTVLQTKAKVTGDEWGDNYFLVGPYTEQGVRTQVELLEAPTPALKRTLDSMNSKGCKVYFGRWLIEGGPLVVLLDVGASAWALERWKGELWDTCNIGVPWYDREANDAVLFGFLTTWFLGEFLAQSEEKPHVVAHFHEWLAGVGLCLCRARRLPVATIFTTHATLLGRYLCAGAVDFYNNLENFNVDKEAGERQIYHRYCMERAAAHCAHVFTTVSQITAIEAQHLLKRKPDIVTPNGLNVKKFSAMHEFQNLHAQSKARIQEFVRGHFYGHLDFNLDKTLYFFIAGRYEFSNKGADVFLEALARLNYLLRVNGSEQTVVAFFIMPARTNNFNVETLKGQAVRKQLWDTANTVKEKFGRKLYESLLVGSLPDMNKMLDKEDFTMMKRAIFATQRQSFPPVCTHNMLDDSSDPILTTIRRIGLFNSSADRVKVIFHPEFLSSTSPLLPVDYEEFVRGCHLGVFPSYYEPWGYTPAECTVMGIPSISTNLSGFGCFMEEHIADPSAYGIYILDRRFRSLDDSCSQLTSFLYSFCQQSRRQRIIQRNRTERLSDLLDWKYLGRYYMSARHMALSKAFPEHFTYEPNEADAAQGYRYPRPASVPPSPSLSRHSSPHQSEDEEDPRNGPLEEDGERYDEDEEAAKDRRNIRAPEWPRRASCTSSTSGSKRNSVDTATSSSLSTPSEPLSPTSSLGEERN
The experiment in a line: Inhibition of C-terminal 6His-tagged wild type human GYS1 assessed as enzyme activity at 300 uM using UDPG as substrate in presence of 1 mM G-6-P by 14C-glucose incorporation assay relative to control. The arrangement: scale not given: the % may be the effect or the level left.

The nature of experiment [2]: Inhibition of recombinant His-tagged yeast GYS2P expressed in Escherichia coli BL21(DE3) cells using UDPG as substrate in absence of G-6-P by 14C-glucose incorporation assay. The arrangement: species or system Saccharomyces cerevisiae. The procedure, abridged: (§1)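 His-tagged yeast Gsy2p, expressed in E. coli BL21(DE3) and purified by Ni-NTA then Q-sepharose. Radiochemical incorporation of glucose into glycogen with 0.3 mM UDPG, with or without 0.04 mM G6P. Controls contained 2% (v/v) DMSO. IC50 was fitted by four-parameter logistic. Values are mean ± SEM of at least three independent experiments in duplicate.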

The species entered for experiment [3] is Homo sapiens. The experiment in a line: Inhibition of C-terminal 6His-tagged human GYS1 delta634S8,11N mutant at 100 uM using UDPG as substrate in presence of 0.4 mM G-6-P by 14C-glucose incorporation assay relative to control.
Experiment [4] addresses T1, Glycogen [starch] synthase, muscle (Homo sapiens). The experiment in a line: Inhibition of glycogen synthase in human HEK293 cell lysates overexpressing mouse PTG at 100 uM using 0.2 mM UDPG as substrate in presence of 1 mM G-6-P by 14C-glucose incorporation assay. The following applies: Lysate. Type of experiment: subcellular. An outline of the steps:
(§2)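 Lysates came from HEK293 cells stably expressing PTG (5.5 mM glucose αMEM, 10% FBS, hygromycin) or from Rat-1 cells (25 mM glucose DMEM, 10% FBS), grown 3–4 days to confluency. Cells were lysed by freezing, scraping and sonication in Tris/EDTA/EGTA/NaF buffer with protease inhibitors and Triton. Assays used 0.15 mg/mL (HEK293-PTG) or 0.75 mg/mL (Rat-1) lysate in 50 mM Tris-HCl pH 7.8 with 6.7 mg/ml glycogen and 2% DMSO. Read-out was [14C]glucose incorporation relative to DMSO control, in triplicate.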

Experiment [5] concerns the target T2, Glycogen [starch] synthase, muscle (Homo sapiens, UniProt P13807).
T2 sequence (P13807 whole entry): T1 sequence (whole entry)
The experiment in a line: Inhibition of C-terminal 6His-tagged wild type human GYS1 using UDPG as substrate in presence of 1 mM G-6-P by 14C-glucose incorporation assay. An outline of the steps:
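Full-length wild-type hGYS1 with C-terminal 6×His tag in place of the intein-chitin binding domain, Ni-NTA purified. Glucose transfer from UDP-[14C]glucose into glycogen with 0.2 mM UDPG and 1 mM G6P. Controls contained 2% (v/v) DMSO. IC50 was fitted by four-parameter logistic. Values are mean ± SEM of at least three independent experiments in duplicate.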

Experiment [6] is described as follows: Competitive inhibition of recombinant His-tagged yeast GYS2P expressed in Escherichia coli BL21(DE3) cells using UDPG as substrate in absence of G-6-P by 14C-glucose incorporation based Michaelis-Menton plot analysis. The arrangement: species or system Saccharomyces cerevisiae. The procedure, abridged:
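Yeast Gsy2p at 5 μg/ml in a 14C-glucose incorporation assay. UDPG was varied from 0.2 to 8 mM without G6P, and inhibitor was covaried up to 0.8 mM. Data were fitted to competitive, non-competitive and uncompetitive models, and the model was chosen by goodness of fit and residuals. Controls contained 2% (v/v) DMSO. Values are mean ± SEM of three independent experiments in duplicate.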

The nature of experiment [7]: Competitive inhibition of recombinant His-tagged yeast GYS2P expressed in Escherichia coli BL21(DE3) cells using UDPG as substrate in presence of G-6-P by 14C-glucose incorporation based Michaelis-Menton plot analysis. The arrangement: species or system Saccharomyces cerevisiae. The procedure, abridged:
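Ni-NTA then Q-Sepharose purified enzyme (5 μg/ml) assayed by radiolabelled glucose transfer from UDPG into glycogen. UDPG varied 0.2–8 mM with 7.2 mM G6P, covaried against fixed inhibitor levels, 2% (v/v) DMSO throughout. Data fitted to competitive, non-competitive and uncompetitive models, chosen by goodness-of-fit and residuals. Ki given as mean ± SEM of three independent experiments in duplicate.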

The nature of experiment [8]: Inhibition of recombinant His-tagged yeast GYS2P expressed in Escherichia coli BL21(DE3) cells using UDPG as substrate in presence of 0.04 mM G-6-P by 14C-glucose incorporation assay. The arrangement: species or system Saccharomyces cerevisiae. The procedure, abridged:
as §1

Experiment [9] concerns Saccharomyces cerevisiae. The experiment in a line: Inhibition of recombinant His-tagged yeast GYS2P expressed in Escherichia coli BL21(DE3) cells assessed as enzyme activity at 300 uM using UDPG as substrate in presence of G-6-P by 14C-glucose incorporation assay relative to control. The arrangement: scale not given: the % may be the effect or the level left.
The species entered for experiment [10] is Homo sapiens. The experiment in a line: Inhibition of C-terminal 6His-tagged human GYS1 delta634S8,11N mutant assessed as enzyme activity at 300 uM using UDPG as substrate in presence of 0.4 mM G-6-P by 14C-glucose incorporation assay relative to control. The arrangement: scale not given: the % may be the effect or the level left.
Experiment [11] is described as follows: Inhibition of C-terminal 6His-tagged human GYS1 delta634S8,11N mutant using UDPG as substrate in presence of 0.4 mM G-6-P by 14C-glucose incorporation assay. The procedure, abridged: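 Truncated hGYS1 (residues 635–737 deleted, Ser8/Ser11→Asn, C-terminal 6×His, Ni-NTA purified; activation state ~0.2). Radiolabelled glucose incorporation into glycogen with 0.2 mM UDPG and 0.4 mM G6P. Controls contained 2% (v/v) DMSO. IC50 was fitted by four-parameter logistic. Values are mean ± SEM of at least three independent experiments in duplicate.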

Experiment [12] has as its target T3, Glycogen [starch] synthase, muscle (Rattus norvegicus) (UniProt A2RRU1).
T3 sequence (whole entry): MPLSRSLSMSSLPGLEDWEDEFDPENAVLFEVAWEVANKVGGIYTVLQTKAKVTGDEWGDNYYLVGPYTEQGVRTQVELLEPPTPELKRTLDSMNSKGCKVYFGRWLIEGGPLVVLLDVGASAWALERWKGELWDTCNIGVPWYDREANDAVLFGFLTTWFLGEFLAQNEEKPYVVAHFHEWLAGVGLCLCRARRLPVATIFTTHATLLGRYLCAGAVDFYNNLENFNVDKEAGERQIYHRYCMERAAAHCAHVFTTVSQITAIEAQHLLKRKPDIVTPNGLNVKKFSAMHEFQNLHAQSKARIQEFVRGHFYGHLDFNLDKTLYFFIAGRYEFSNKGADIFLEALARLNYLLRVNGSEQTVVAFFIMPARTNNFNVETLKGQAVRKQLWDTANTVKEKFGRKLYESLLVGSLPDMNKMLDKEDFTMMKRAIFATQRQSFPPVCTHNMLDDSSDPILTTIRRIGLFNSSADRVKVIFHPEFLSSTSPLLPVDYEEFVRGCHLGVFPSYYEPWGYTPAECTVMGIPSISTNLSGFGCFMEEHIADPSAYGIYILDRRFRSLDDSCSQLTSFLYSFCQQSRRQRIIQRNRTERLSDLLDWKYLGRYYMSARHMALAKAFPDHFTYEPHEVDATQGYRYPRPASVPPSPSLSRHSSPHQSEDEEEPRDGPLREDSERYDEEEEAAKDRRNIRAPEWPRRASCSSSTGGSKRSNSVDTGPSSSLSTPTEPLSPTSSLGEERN
The experiment is described as follows: Inhibition of glycogen synthase in rat-1 fibroblast cell lysates at 100 uM using 0.2 mM UDPG as substrate in presence of 1 mM G-6-P by 14C-glucose incorporation assay. Type of experiment: subcellular. The conditions noted are these: Lysate. The procedure, abridged: as §2

Experiment [13] has as its target T1, Glycogen [starch] synthase, muscle (Homo sapiens). The experiment is described as follows: Inhibition of glycogen synthase in human HEK293 cell lysates overexpressing mouse PTG at 100 uM using 0.2 mM UDPG as substrate in presence of 1 mM G-6-P by 14C-glucose incorporation assay relative to control. Type of experiment: subcellular. The conditions noted are these: Lysate. The procedure, abridged:
as §2

For experiment [14] the target is unchanged. The experiment in a line: Inhibition of C-terminal 6His-tagged wild type human GYS1 assessed as enzyme activity at 20 uM using UDPG as substrate in presence of 1 mM G-6-P by 14C-glucose incorporation assay relative to control. The arrangement: scale not given: the % may be the effect or the level left.
Experiment [15] concerns the target T2, Glycogen [starch] synthase, muscle. The experiment in a line: Competitive inhibition of C-terminal 6His-tagged human GYS1 using UDPG as substrate in presence of G-6-P by 14C-glucose incorporation based Michaelis-Menton plot analysis. The procedure, abridged: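 Radiolabel transfer from UDP-[14C]glucose into glycogen. Inhibitor and UDPG concentrations were covaried. Data were fitted to competitive, non-competitive and uncompetitive models, and the model was chosen by goodness of fit and residuals. Controls contained 2% (v/v) DMSO. Values are mean ± SEM of three independent experiments, each in duplicate.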

The subject of experiment [16] is Saccharomyces cerevisiae. The experiment is described as follows: Inhibition of recombinant His-tagged yeast GYS2P expressed in Escherichia coli BL21(DE3) cells assessed as enzyme activity at 20 uM using UDPG as substrate in presence of G-6-P by 14C-glucose incorporation assay relative to control. The arrangement: scale not given: the % may be the effect or the level left.

The species entered for experiment [17] is Homo sapiens. The experiment in a line: Inhibition of C-terminal 6His-tagged human GYS1 delta634S8,11N mutant assessed as enzyme activity at 20 uM using UDPG as substrate in presence of 0.4 mM G-6-P by 14C-glucose incorporation assay relative to control. The arrangement: scale not given: the % may be the effect or the level left.
Experiment [18] addresses T3, Glycogen [starch] synthase, muscle (Rattus norvegicus). The experiment in a line: Inhibition of glycogen synthase in rat-1 fibroblast cell lysates at 100 uM using 0.2 mM UDPG as substrate in presence of 1 mM G-6-P by 14C-glucose incorporation assay relative to control. Format: subcellular. The following applies: Lysate. An outline of the steps:
as §2

Experiment [19] can be described thus: Inhibition of recombinant yeast GYS2P Y513L mutant using UDPG as substrate in presence of 7.2 mM G-6-P by 14C-glucose incorporation assay. The arrangement: species or system Saccharomyces cerevisiae. An outline of the steps: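 Yeast Gsy2p Y513L mutant, purified like the wild type. Assayed by 14C-glucose incorporation into glycogen with UDPG under saturating 7.2 mM G6P. IC50 curves used triplicate measurements, with three experiments performed.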

Broadly, the IC50 is the midpoint of a concentration-inhibition curve. Usually inhibition stands for the change of the read-out against control, counted positive when it falls. In general, Ki refers to the equilibrium dissociation constant of an inhibitor or competing ligand from its target.

Calls of active or inactive are those of the source. The calls are words filed in the database; no cut-off is given here.

As to `COc1cc(-c2c(-c3ccccc3)ncn2CCC2CCCN2C)ccc1O` (racemic), the Activity came to 77.1% in experiment [1], 36.5% with Saccharomyces cerevisiae [9] and 46.5% in the experiment listed under Homo sapiens [10]. Besides, the IC50 came out at 280 µM in experiment [2], 875 µM in [5], 263 µM in [8] and 161 µM in experiment [11]. Further, in the experiment listed under Homo sapiens [3], the inhibition is more than 20%. For the same molecule, the inhibition entry in [4] and in [12] was “inactive” each time. The Ki in [6] is 290 µM; in experiment [7], 370 µM.
Regarding `O=c1ccn([C@@H]2O[C@H](COP(=O)(O)OP(=O)(O)O)[C@@H](O)[C@H]2O)c(=O)[nH]1` [URIDINE_DIPHOSPHATE], the Ki in experiment [7] was 350 µM.
Take `Oc1ccc(-c2c(-c3ccc(O)c(O)c3O)n[nH]c2C(F)(F)F)cc1`: the inhibition in [13] and in experiment [18] was 100% each time. Besides, the values for the Activity (in experiment [14]; in the experiment with Saccharomyces cerevisiae [16]; in the experiment filed under Homo sapiens [17]) were -0.26%, 0.97% and -1.01%, respectively. Besides, the Ki in experiment [15] is 1.31 µM. The IC50 amounted to 2.75 µM in [5], 7.98 µM in experiment [8] and 33.6 µM in experiment [19].
With `O=C(O)CCc1ccc(-c2ccccc2)n1-c1ccc(O)cc1`, the figures for the Activity (in experiment [1]; in the experiment on Saccharomyces cerevisiae [9]; in the experiment listed under Homo sapiens [10]) were 58.9%, 40.1% and 40.1%, respectively. The inhibition result in experiment [4] and in experiment [12] was “inactive” in each case. Besides, in [5], the IC50 came to 384 µM.

The values are drawn from ChEMBL document CHEMBL4402576, “Discovery and Development of Small-Molecule Inhibitors of Glycogen Synthase” (J Med Chem, 2020).
